Screening data from PubChem BioAssay.
hIAP inh – blocks human intestinal alkaline phosphatase. AID 2544. purified IAP, CDP-Star luminescence, 30 min. inhibition, % at 10 µM. hit rate 0.12% among 330,000. P09923;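 active = inhibition reaching a set limit with compound at 10 µM in the primary screen, cut at about 35% in these data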;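 note: plate controls were DMSO wells with enzyme for no effect and no-enzyme buffer wells for full effect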
Target sequence (P09923 whole entry, looked up): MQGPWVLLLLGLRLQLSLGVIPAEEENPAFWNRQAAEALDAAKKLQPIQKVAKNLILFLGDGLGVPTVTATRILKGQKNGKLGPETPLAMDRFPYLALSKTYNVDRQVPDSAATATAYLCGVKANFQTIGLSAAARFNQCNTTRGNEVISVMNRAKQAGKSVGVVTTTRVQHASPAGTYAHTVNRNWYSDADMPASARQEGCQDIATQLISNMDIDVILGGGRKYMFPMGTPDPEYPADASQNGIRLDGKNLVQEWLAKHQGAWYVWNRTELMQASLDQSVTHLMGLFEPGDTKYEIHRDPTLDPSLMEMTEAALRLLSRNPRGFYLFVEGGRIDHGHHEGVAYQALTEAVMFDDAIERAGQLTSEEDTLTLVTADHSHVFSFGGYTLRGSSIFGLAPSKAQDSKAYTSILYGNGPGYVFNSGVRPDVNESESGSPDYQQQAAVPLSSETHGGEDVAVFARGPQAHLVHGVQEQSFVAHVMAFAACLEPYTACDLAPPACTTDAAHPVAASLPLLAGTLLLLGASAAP
hIAP activ – human IAP activation; activation factor at 10 µM; hit rate 0.16% among 330,000; P09923; AID 2524; purified human IAP, CDP-Star luminescence, 30 min; hits give high values; 1 = vehicle-only enzyme, 0 = enzyme-free background;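 active = activation factor of the enzyme at least 2-fold when tested at 20 µM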
bIAP act – increases bovine intestinal alkaline phosphatase activity | activation factor at 20 µM | hit rate 0.17% among 200,000 | purified bovine IAP, CDP-star luminescence, 30 min; hits give high values; fold of DMSO-control signal, blank-subtracted | AID 1016;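 active = activation factor of 2 or more at 20 µM, a signal rise over negative controls twice the positive control's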
mIAP block – blocks mouse intestinal alkaline phosphatase. inhibition, % at 10 µM. purified mouse IAP, CDP-Star luminescence, 30 min. hit rate 0.2% among 330,000;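 active = inhibition of at least 40% at 10 µM in the primary screen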;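 note: plate controls were DMSO with enzyme for no effect and no enzyme wells for full effect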
mIAP act – increases mouse intestinal alkaline phosphatase activity. activation factor at 10 µM. muIAP, CDP-Star luminescence, 30 min; hits give high values; 1 = vehicle-only enzyme signal, 0 = enzyme-free wells. hit rate 0.24% among 330,000. AID 2805;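 active = activation factor of at least 2 at 20 µM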
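System: mouse IAP enzyme. Reagent: CDP-Star chemiluminescent phosphatase substrate. Benchmarks: DMSO wells, no-enzyme wells. Times: 30 min enzyme-substrate-compound incubation at room temperature. Detection: luminescence from enzymatic CDP-Star hydrolysis. Doses: test compounds delivered from DMSO solution.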
bIAP inhibitor – blocks bovine intestinal alkaline phosphatase activity. purified bovine IAP, CDP-star luminescence, 30 min. inhibition, % at 20 µM. 190,000 tested, under 10 active;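 active = over 50% inhibition of intestinal alkaline phosphatase at 20 µM in the single-dose screen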
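Assay system – bovine IAP enzyme · Quantity – bovine IAP at 1/65,000,000 final dilution · Detection – CDP-star luminescence signal · Times – 30 min reaction at room temperature · Also added – CDP-star substrate at 30 µM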
hIAP act conf – human IAP activation confirmation; shares compounds with hIAP activ; purified IAP, CDP-Star luminescence, 30 min; hits give low values; activation (%Activity, negative = activation), % at 8.3 µM; hit rate 10% among 880; AID 434926;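 active = at least twofold enzyme activation in any of six single-dose repeats, which the averaged readout prints as negative percent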
Starred values were filed as active, the others as inactive; x = no result shown. A selection: hits, their analogues and other compounds. The true share with any hit is near 0.79%.

SMILES	hIAP inh	hIAP activ	bIAP act	mIAP block	mIAP act	bIAP inhibitor	hIAP act conf
COc1ccc(CCNC(=O)c2cc(-c3cc(C)ccc3O)n[nH]2)cc1OC	-168	2.7*	2*	-68	1.7	-96	-9
Cc1[nH]c2ccc(C(=O)OCC(=O)NC3(C#N)CCCCC3)cc2c1C	-19	1.2	x	-10	1.1	x	x
CC(=O)NN1C(=O)/C(=C\c2ccc(O)cc2)SC1=S	32	0.68	0.5	28	0.72	x	x
O=C(NCc1ccccc1)Nc1cccc2ccccc12	-10	1.1	1.1	-65	1.6	-8	x
O=C(COC(=O)c1ccc(Cl)cc1Cl)Nc1cccc(S(=O)(=O)NC2=NCCC2)c1	10	0.9	x	5	0.95	x	x
Cc1cccc(N2CCN(C(=O)COc3ccc4c(c3)CCC4)CC2C)c1 (stereo unspecified)	-6	1.1	x	-4	1	x	x
COc1ccc(CN(CCNC(=O)CCCCC(=O)NCCN(Cc2ccc(OC)cc2)C(C)C)C(C)C)cc1	41*	0.59	x	-16	1.2	x	18
CCOC(=O)C1CCCN(C(=S)NC(=O)/C=C/c2ccc(F)cc2)C1 (stereo unspecified)	39*	0.61	x	0	1	x	2
Cc1cc(/C=N/NC(N)=S)c(O)c(/C=N/NC(N)=S)c1	-178	2.8*	x	19	0.81	x	-56
Cc1cc(C)cc(N2C(=O)CC(Sc3ncn[nH]3)C2=O)c1 (stereo unspecified)	12	0.88	0.9	6	0.94	6	x
CC(=O)Nc1cccc(C(=O)NNC(=O)c2n[nH]c(=O)c3ccccc23)c1	-133	2.3*	x	13	0.87	x	-125*
CN(CC(=O)Nc1ccccc1Cl)C(=O)COC(=O)c1cnccn1	35*	0.65	x	-3	1	x	-1
Cn1c(CNC(=O)CCNC(=O)c2cccc(Br)c2)cc(=O)n(C)c1=O	37*	0.63	x	5	0.95	x	1
CCCCn1c(O)c(N=Nc2ccccc2O)c2ccccc21	-174	2.7*	x	20	0.8	x	6
Cc1ccc(O)c(-c2cc(C(=O)NCc3ccc4c(c3)OCO4)[nH]n2)c1	-106	2.1*	0.9	-31	1.3	6	20
CCc1ccc(/C=N/Nc2ncnc3nc[nH]c23)cc1	-167	2.7*	x	2	0.98	x	34
O=C(NCCc1ccc(Cl)cc1)c1ccc2[nH]c(=O)c(=O)[nH]c2c1	-100	2*	x	-6	1.1	x	-38
O=c1cc(-c2ccccc2)[nH]n1-c1nc2ccccc2[nH]1	-102	2*	1.6	9	0.91	-64	-58*
NC(=S)NNC(=O)COc1ccccc1O	-115	2.1*	x	33	0.67	x	-3
Cc1oc(C(C)(C)C)cc1C(=O)N1CCN(C(c2ccccc2)c2ccccc2)CC1	0	1	x	-7	1.1	x	x
CC(=O)Nc1ccc(NC(=O)Cn2cnc(S(=O)(=O)N3CCOCC3)c2)cc1	0	1	x	-2	1	x	x
O=C(Nc1cccc(F)c1)NC1CC2CCCC(C1)N2C1CC1 (stereo unspecified)	6	0.94	1	-38	1.4	-2	x
COc1ccc2c(c1)c1nnc(SCC(=O)N3CCCCC3C)nc1n2C (stereo unspecified)	x	x	1	x	x	5	x
N#C/C(=N\Nc1ccc(S(=O)(=O)N2CCCCCC2)cc1)C(N)=S	37*	0.63	0.9	15	0.85	8	8
Cc1ccn2cc(-c3ccc(O)c(O)c3)nc2c1	40*	0.6	x	40	0.6	x	-69
SMILES	hIAP inh	hIAP activ	bIAP act	mIAP block	mIAP act	bIAP inhibitor	hIAP act conf
COc1ccccc1CNC(=O)Cn1ccsc1=N	-19	1.2	x	1	0.99	x	x
CCOC(=O)c1cnc(SCC(=O)c2ccccc2)nc1N	35*	0.65	0.9	4	0.96	10	-436*
CN(C)c1ccc(/C=C2\C(=N)N3N=C(CC(=O)N4CCCCC4)SC3=NC2=O)cc1	37*	0.63	x	28	0.72	x	7
COc1ccccc1C1=NN(C2=NN=C(N)Cc3ncnn32)C(O)(C(F)(F)F)C1 (stereo unspecified)	-177	2.8*	1.4	16	0.84	-43	45
N#C/C(=N\Nc1ccc([N+](=O)[O-])cc1)C(N)=S	35*	0.65	x	34	0.66	x	-9
c1ccc(-n2ncc3c2ncn2nc(-c4ccco4)nc32)cc1	52*	0.48	1	30	0.7	5	0
C=CCOc1ccc(C2/C(=C(/O)c3ccc4c(c3)CC(C)O4)C(=O)C(=O)N2CCCN2CCOCC2)cc1 (stereo unspecified)	-6	1.1	x	-1	1	x	x
CCCNS(=O)(=O)c1ccc(CCC(=O)NCc2ccco2)cc1	-141	2.4*	0.9	1	0.99	7	11
Cc1oc(-c2cc(F)cc(F)c2)nc1CN1CCSCC1	-11	1.1	1.3	-12	1.1	-25	x
CC1Cn2c(nnc2C23CC4CC(CC(C4)C2)C3)S1 (stereo unspecified)	-104	2*	1.1	3	0.97	-6	95
C[C@H](CO)N1C[C@H](C)[C@@H](CN(C)C)Oc2c(NS(=O)(=O)c3ccccc3)cccc2C1=O	-23	1.2	x	8	0.92	x	x
Cc1ccc(C(=O)NC(C)c2nc3ccccc3n2CC(=O)Nc2c(C)cc(C)cc2C)cc1 (stereo unspecified)	-303	4*	x	-168	2.7*	x	-54
Cc1ccc(C2(O)C(=O)c3ccccc3C2=O)c(O)c1C	-1	1	x	-4	1	x	x
CC1CN(S(=O)(=O)c2cc(C(=O)NCCC3=CCCCC3)ccc2Cl)CC(C)O1 (stereo unspecified)	-5	1	x	2	0.98	x	x
COC(=O)c1cc(S(=O)(=O)N2CCC(c3cc(OC)ccc3OC)C2)c[nH]1 (stereo unspecified)	-5	1	x	-9	1.1	x	x
CN(CC(=O)Nc1ccccc1Br)C(=O)CNC(=O)c1ccc(Oc2ccccc2)cc1	35*	0.65	x	5	0.95	x	-2
COc1ccccc1CCNC(=O)C(=O)NCC1OCCN1S(=O)(=O)c1ccc(C)cc1 (stereo unspecified)	-3	1	x	6	0.94	x	x
CCc1cc(=O)oc2cc(C)cc(OCC(=O)NCc3ccncc3)c12	6	0.94	x	6	0.94	x	x
COCC(=O)N1CCC(Oc2ccc(C(=O)N(C)C(C)c3ccon3)cc2)CC1 (stereo unspecified)	-19	1.2	x	-1	1	x	x
Cc1cc(-n2c(SCC(=O)Nc3ccc(F)c(F)c3)nc3n[nH]c(C)c3c2=N)ccc1Cl	-107	2.1*	x	-14	1.1	x	-40
Cc1noc(C)c1NC(=O)N(C)C[C@H]1Oc2ccc(NC(=O)NC(C)C)cc2C(=O)N([C@H](C)CO)C[C@H]1C	2	0.98	x	-22	1.2	x	x
O=C(Nc1cccc(C(=O)O)c1)/C(=C\c1ccccc1)NC(=O)c1ccccc1	-4	1	1	1	0.99	4	x
Cc1ccc(NC(=O)c2ccncc2)cc1[N+](=O)[O-]	-105	2.1*	1.1	-7	1.1	-12	54
O=C1C=C(N2CCOCC2)c2ccccc2C1=O	45*	0.55	x	-4	1	x	3
